{"data": "Assay results collected from several papers", "target": "Mitogen-activated protein kinase 15 (MAPK15, Homo sapiens, UniProt Q8TD08)", "Sequence (Q8TD08 1-544, as in one of the studies)": "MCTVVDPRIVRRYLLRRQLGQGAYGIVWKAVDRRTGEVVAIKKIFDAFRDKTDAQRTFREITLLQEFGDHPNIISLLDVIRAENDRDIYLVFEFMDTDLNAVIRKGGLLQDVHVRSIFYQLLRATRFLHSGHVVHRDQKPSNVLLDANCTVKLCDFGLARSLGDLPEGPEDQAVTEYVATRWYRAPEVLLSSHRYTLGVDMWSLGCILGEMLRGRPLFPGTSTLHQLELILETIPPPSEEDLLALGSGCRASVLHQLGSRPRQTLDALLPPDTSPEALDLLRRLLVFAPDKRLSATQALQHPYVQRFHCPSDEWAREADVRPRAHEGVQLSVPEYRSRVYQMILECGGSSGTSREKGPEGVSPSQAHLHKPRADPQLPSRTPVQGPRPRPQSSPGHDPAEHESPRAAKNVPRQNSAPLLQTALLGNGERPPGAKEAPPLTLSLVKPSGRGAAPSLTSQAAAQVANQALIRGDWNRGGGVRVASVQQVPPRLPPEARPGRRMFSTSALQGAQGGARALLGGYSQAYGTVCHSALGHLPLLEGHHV"}
{"SMILES": "CSc1cccnc1N1CCN(Cc2nc3ccccc3[nH]2)CC1", "assay": "cell-free assay, competition with immobilised ligand", "setting": "1 µM", "remaining binding": "82%"}
{"SMILES": "COc1cnc(Nc2cccc(S(N)(=O)=O)c2)nc1N1CCN(c2ccccc2)C(=O)C1", "assay": "binding, competition with immobilised ligand", "setting": "1 µM", "remaining binding": "100%"}
{"SMILES": "F[C@@H]1CCN(c2nccc(-c3cnn4ncccc34)n2)C1", "assay": "binding", "setting": "1 µM", "remaining binding": "66%"}
{"SMILES": "Cc1noc([C@H]2C[C@@H](c3ccc(C(F)(F)F)cc3)CN(C(=O)N3CCS(=O)(=O)C3)C2)n1", "assay": "cell-free assay, competition with immobilised ligand", "setting": "1 µM", "remaining binding": "100%"}
{"SMILES": "CN(C)c1nccc(-c2cnn3ncccc23)n1", "assay": "binding", "setting": "1 µM", "remaining binding": "51%"}
{"SMILES": "O=C(O)c1cc(-c2ccc(C3CCNCC3)cc2)c2ccc(-c3ccc(C(F)(F)F)cc3)cc2c1", "assay": "cell-free assay, competition with immobilised ligand", "setting": "1 µM", "remaining binding": "100%"}
{"SMILES": "O=C(c1ccc(Nc2ncc(Cl)c(-c3cc4ccccc4s3)n2)cc1)N1CCC(N2CCCC2)CC1", "assay": "binding, competition with immobilised ligand", "setting": "1 µM", "remaining binding": "5.4%"}
{"SMILES": "C=CC(=O)N1CCC(C(=O)NCC(=O)N2CCN(c3nc(-c4cnc(N)nc4C(F)F)nc(N4CCOCC4)n3)CC2)CC1", "assay": "binding, competition with immobilised ligand", "setting": "1 µM", "remaining binding": "97%"}
{"SMILES": "C[C@H](NC(=O)c1cnc2n1[C@](C)(Cc1ccc(C#N)cc1)C(=O)N2c1cc(Cl)c(F)c(Cl)c1)C(=O)NC1(c2ccccn2)CC1", "assay": "cell-free assay, competition with immobilised ligand", "setting": "1 µM", "remaining binding": "100%"}
{"SMILES": "COc1ccnn2ncc(-c3ccnc(N(C)C)n3)c12", "assay": "binding", "setting": "1 µM", "remaining binding": "91%"}
{"SMILES": "COc1ccc2cc(OCC3(C(=O)O)CN(C(=O)c4ccc(F)cc4)C3)ccc2c1", "assay": "cell-free assay, competition with immobilised ligand", "setting": "1 µM", "remaining binding": "74%"}
{"SMILES": "O=C(c1ccc(Nc2nccc(-c3cc4ccccc4s3)n2)cc1)N1CCC(N2CCCC2)CC1", "assay": "binding, competition with immobilised ligand", "setting": "1 µM", "remaining binding": "49%"}
{"SMILES": "COc1ncc2cc3ccccc3nc2c1C#N", "assay": "cell-free assay, competition with immobilised ligand", "setting": "5 µM", "remaining binding": "91%"}
{"SMILES": "CN([C@@H]1CCc2c(CC(=O)O)c3ccccc3n2C1)S(=O)(=O)c1ccc(F)cc1", "assay": "cell-free assay, competition with immobilised ligand", "setting": "1 µM", "remaining binding": "100%"}
{"SMILES": "N[C@@H]1CCN(c2nccc(-c3cnn4ncccc34)n2)C1", "assay": "binding", "setting": "1 µM", "remaining binding": "97%"}
{"SMILES": "CO[C@@H](C)c1c(Nc2ccc([C@H](N(C)C(=O)C3CCS(=O)(=O)CC3)C(F)(F)F)cc2)cnc2cc(Cl)nn12", "assay": "cell-free assay, competition with immobilised ligand", "setting": "1 µM", "remaining binding": "87%"}
{"SMILES": "CN(CCCC(F)(F)F)c1nccc(-c2cnn3ncccc23)n1", "assay": "binding", "setting": "1 µM", "remaining binding": "100%"}
{"SMILES": "FC(F)(F)Oc1cccc(-c2cnc3ccc(-c4ccncc4)nn23)c1", "assay": "cell-free assay, competition with immobilised ligand", "setting": "5 µM", "remaining binding": "48%"}
{"SMILES": "C[C@@H]1CCN(c2nccc(-c3cnn4ncccc34)n2)C1", "assay": "binding", "setting": "1 µM", "remaining binding": "49%"}
{"SMILES": "O=C(NCCCN1CCOCC1)c1ccc(Nc2ncc(Cl)c(-c3ccc(Cl)s3)n2)cc1", "assay": "binding, competition with immobilised ligand", "setting": "1 µM", "remaining binding": "1.2%"}
{"SMILES": "c1cnn2ncc(-c3ccnc(N4CCC45COC5)n3)c2c1", "assay": "binding", "setting": "1 µM", "remaining binding": "71%"}
{"SMILES": "O=C(NCC1CCOCC1)c1n[nH]cc1NC(=O)c1c(F)cccc1F", "assay": "binding, competition with immobilised ligand", "setting": "1 µM", "remaining binding": "79%"}
